In ChEMBL document CHEMBL1124344, “5-Piperazinylalkyl-2(3H)-oxazolones with neuroleptic activity” (J Med Chem, 1989):

Assays:
Mus musculus [1] = experiment: Inhibition of amphetamine-induced hypermobility in mice following p.o. administration.; type: functional; conditions: po
Summary of the method: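 Compounds were given orally to male mice (gum arabic suspension, 10 mL/kg, fasted) in groups of five. Amphetamine 4 mg/kg ip followed 30 min later. After another 10 min, motility was recorded for 15 min with a photocell actophotometer. ED50, by probit analysis, is the dose giving 50% reduction against controls.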

Mus musculus [2] = experiment: Inhibition of spontaneous motor activity in mice, by administering perorally; type: functional; conditions: po
Summary of the method: (§1)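 Mice in groups of five were dosed orally with gum arabic suspensions at 10 mL/kg after an overnight fast, with a vehicle control group. Locomotion was counted for 10 min in a photocell activity cage, in at least two groups per dose. ED50, by probit analysis, is the dose giving 50% inhibition against controls.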

[3] = Lethal dose in mice (LD50) following i.p. dosing; type: toxicity, organism-based; conditions: mouse, in vivo, ip
Summary of the method: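 Acute toxicity tested in mice by the intraperitoneal route. LD50 is the dose killing 50% of treated mice, computed by Finney probit analysis; values are approximate.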

Rattus norvegicus [4] = experiment: Antagonistic activity against apomorphine-induced stereotypy in rats, by administering perorally at a dose of 400 mg/kg; type: functional; conditions: route oral
Summary of the method: (§2)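 Male rats fasted overnight and given oral doses in arabic gum suspension (10 mL/kg) 1 h, or 1 and 5 h, before challenge. Apomorphine 3 mg/kg iv, with stereotypy observed 20 min later. ED50 is the dose inhibiting stereotypy in 50% of rats, per Janssen's method. Parenthetical entries give the maximal dose and percent activity.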

Rattus norvegicus [5] = experiment: Activity to evoke catalepsy in rats, by administering perorally at a dose of 150 mg/kg; type: functional; conditions: route oral
Summary of the method: (§3)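 Rats fasted overnight and given oral doses in arabic gum suspension (10 mL/kg), 1 h before screening or 1 and 5 h before profile testing. Forelegs placed on a horizontal bar 7 cm high, three times at 5-min intervals. Immobility of at least 15 s counts as catalepsy. ED50 is the dose giving catalepsy in 50% of rats, by probit analysis. Parenthetical entries give the maximal dose and percent activity.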

Mus musculus [6] = experiment: Inhibition of spontaneous motor activity in mice, by administering perorally at a dose of 90 mg/kg; type: functional; conditions: route oral
Summary of the method: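 Mice fasted overnight, then dosed orally with compound (weighed as base) suspended in arabic gum, 10 mL/kg, with vehicle controls; 1 h pretreatment for screening tests, 1 or 5 h for others. Groups of five; locomotor activity counted 10 min in photocell activity cage, at least two groups per dose. ED50 = dose giving 50% inhibition versus controls, by probit analysis.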

Rattus norvegicus [7] = experiment: Antagonistic activity against apomorphine-induced stereotypy in rats, by administering perorally at a dose of 90 mg/kg; type: functional; conditions: route oral; summary of the method: as §2
Rattus norvegicus [8] = experiment: Activity to evoke catalepsy in rats, by administering perorally at a dose of 90 mg/kg; type: functional; conditions: route oral; summary of the method: as §3
Mus musculus [9] = experiment: Antagonistic activity against amphetamine-induced Hypermobility in mice, by administering perorally at a dose of 10 mg/kg; type: functional; conditions: route oral
Summary of the method: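 Male mice in groups of five, fasted overnight, given oral drug in arabic gum suspension (10 mL/kg) 1 or 5 h ahead. Amphetamine 4 mg/kg ip given 30 min after drug. Ten minutes later locomotion is recorded for 15 min in a photocell actophotometer. ED50 is 50% reduction versus control hypermotility, by probit analysis. Parenthetical entries give the maximal dose and percent activity.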

Mus musculus [10] = experiment: Inhibition of spontaneous motor activity in mice, by administering perorally at a dose of 10 mg/kg; type: functional; conditions: route oral; summary of the method: as §1
Rattus norvegicus [11] = experiment: Antagonistic activity against apomorphine-induced stereotypy in rats, by administering perorally at a dose of 20 mg/kg; type: functional; conditions: route oral; summary of the method: as §2
Rattus norvegicus [12] = experiment: Activity to evoke catalepsy in rats, by administering perorally at a dose of 20 mg/kg; type: functional; conditions: route oral, read-out: Inhibition; summary of the method: as §3
Rattus norvegicus [13] = experiment: Activity to evoke catalepsy in rats, by administering perorally at a dose 150 mg/kg; type: functional; conditions: route oral; summary of the method: as §3
Rattus norvegicus [14] = experiment: Antagonistic activity against apomorphine-induced stereotypy in rats, by administering perorally; type: functional; conditions: po; summary of the method: as §2

Row | SMILES | ED50 (Mus musculus [1]) [mg/kg] | ED50 (Mus musculus [2]) [mg/kg] | LD50 [3] [mg/kg] | inhibition in vivo at 400 mg/kg (Rattus norvegicus [4]) [%] | inhibition in vivo at 150 mg/kg (Rattus norvegicus [5]) [%] | inhibition in vivo at 90 mg/kg (Mus musculus [6]) [%] | inhibition in vivo at 90 mg/kg (Rattus norvegicus [7]) [%] | inhibition in vivo at 90 mg/kg (Rattus norvegicus [8]) [%] | inhibition in vivo at 10 mg/kg (Mus musculus [9]) [%] | inhibition in vivo at 10 mg/kg (Mus musculus [10]) [%] | inhibition in vivo at 20 mg/kg (Rattus norvegicus [11]) [%] | percent of rats showing catalepsy at 20 mg/kg (Rattus norvegicus [12]) [%] | inhibition in vivo at 150 mg/kg (Rattus norvegicus [13]) [%] | ED50 (Rattus norvegicus [14]) [mg/kg]
1 | Oc1nc(-c2ccc(Cl)cc2)c(CCN2CCN(c3ccccc3)CC2)o1 | 4.7 | 3 | > 1000 | 0 | 0 |  |  |  |  |  |  |  |  | 
2 | Oc1nc(-c2ccc(F)cc2)c(CCN2CCN(c3cc(Cl)ccc3Cl)CC2)o1 | 10 |  | 750 |  |  | 45 | 0 | 0 |  |  |  |  |  | 
3 | Oc1nc(-c2ccc(-c3ccccc3)cc2)c(CCN2CCN(c3ccccc3)CC2)o1 |  |  | 750 |  |  |  |  |  | 33 | 32 | 0 | 0 |  | 
4 | CCn1c(-c2ccc(F)cc2)c(CCN2CCN(c3ccccc3)CC2)oc1=O | 17 | 15.4 | 750 |  |  |  |  |  |  |  |  |  | 0 | 75
